{"source": "ChEMBL document CHEMBL4304756", "about": "“Second-Generation Tryptamine Derivatives Potently Sensitize Colistin Resistant Bacteria to Colistin” (ACS Med Chem Lett, 2019)", "key": {"Klebsiella pneumoniae [1]": {"tested_on": "Klebsiella pneumoniae", "experiment": "Potentiation of colistin-induced antibacterial activity against Klebsiella pneumoniae C3 assessed as reduction in colistin MIC at 15 uM incubated for 16 hrs by broth microdilution method (reference value: 512 ug/ml)", "format": "functional", "conditions": "C3, 16 h"}, "Acinetobacter baumannii [2]": {"tested_on": "Acinetobacter baumannii", "experiment": "Potentiation of colistin-induced antibacterial activity against Acinetobacter baumannii 17978 harbouring mcr-1 gene assessed as colistin sensitization activity in presence of Tween 80 at 30 uM incubated for 16 hrs by broth microdilution method", "format": "functional, organism-based", "outline": "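To exclude nonspecific aggregation, colistin resensitization of A. baumannii 17978+mcr-1 was run with adjuvant at 30 μM, with and without 0.01% Tween 80.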"}, "Escherichia coli [3]": {"tested_on": "Escherichia coli", "experiment": "Potentiation of colistin-induced antibacterial activity against Escherichia coli YD626 harbouring mcr-1 gene assessed as reduction in colistin MIC at 5 uM incubated for 16 hrs by broth microdilution method (reference value: 8 ug/ml)", "format": "functional", "conditions": "YD626, 16 h", "outline": "(§1)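 For the dose-response, colistin MIC was measured against mcr-1 plasmid-bearing E. coli, K. pneumoniae and A. baumannii while the adjuvant concentration was lowered stepwise (30, 15 μM, down to 5 μM). The aim was to find where the MIC rose above the 2 μg/mL CLSI susceptibility breakpoint.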"}, "Klebsiella pneumoniae [4]": {"tested_on": "Klebsiella pneumoniae", "experiment": "Potentiation of colistin-induced antibacterial activity against Klebsiella pneumoniae 2210291 assessed as colistin MIC at 50 uM incubated for 16 hrs by broth microdilution method (reference value: 1 ug/ml)", "format": "functional", "conditions": "Klebsiella pneumoniae, 2210291, 16 h"}, "Klebsiella pneumoniae [5]": {"tested_on": "Klebsiella pneumoniae", "experiment": "Potentiation of colistin-induced antibacterial activity against Klebsiella pneumoniae B9 assessed as reduction in colistin MIC at 10 uM incubated for 16 hrs by broth microdilution method (reference value: 512 ug/ml)", "format": "functional", "conditions": "B9, 16 h", "outline": "(§2)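 Colistin MIC was measured against chromosomally colistin-resistant strains (K. pneumoniae B9, C3; A. baumannii 4106, among four strains) with adjuvant at fixed levels from 20 μM down to 7.5 μM. Fold reduction was reported against colistin alone, with the CLSI breakpoint taken as ≤2 μg/mL.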"}, "Klebsiella pneumoniae [6]": {"tested_on": "Klebsiella pneumoniae", "experiment": "Potentiation of colistin-induced antibacterial activity against Klebsiella pneumoniae B9 assessed as reduction in colistin MIC at 5 uM incubated for 16 hrs by broth microdilution method (reference value: 512 ug/ml)", "format": "functional", "conditions": "B9, 16 h"}, "Klebsiella pneumoniae [7]": {"tested_on": "Klebsiella pneumoniae", "experiment": "Potentiation of colistin-induced antibacterial activity against Klebsiella pneumoniae C3 assessed as reduction in colistin MIC at 7.5 uM incubated for 16 hrs by broth microdilution method (reference value: 512 ug/ml)", "format": "functional", "conditions": "C3, 16 h", "outline": "as §2"}, "Klebsiella pneumoniae [8]": {"tested_on": "Klebsiella pneumoniae", "experiment": "Potentiation of colistin-induced antibacterial activity against Klebsiella pneumoniae B9 assessed as reduction in colistin MIC at 20 uM incubated for 16 hrs by broth microdilution method (reference value: 512 ug/ml)", "format": "functional", "conditions": "B9, 16 h"}, "Klebsiella pneumoniae [9]": {"tested_on": "Klebsiella pneumoniae", "experiment": "Potentiation of colistin-induced antibacterial activity against Klebsiella pneumoniae 2210291 harbouring mcr-1 gene assessed as reduction in colistin MIC at 15 uM incubated for 16 hrs by broth microdilution method", "format": "functional, organism-based", "outline": "as §1"}, "Acinetobacter baumannii [10]": {"tested_on": "Acinetobacter baumannii", "experiment": "Antivirulence activity in Acinetobacter baumannii 4106 infected Galleria mellonella larvae model assessed as survival rate at 50 mg/kg measured at 24 hrs interval over 4 days", "format": "functional", "outline": "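A. baumannii 4106 was given to Galleria mellonella larvae at 6 × 10^5 CFU, the lethal inoculum found by dose escalation. Larvae were treated with colistin 50 mg/kg, adjuvant 50 mg/kg, colistin plus adjuvant (50 mg/kg each), or tigecycline 100 mg/kg as positive control. Survival was scored out to day 4.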"}, "Escherichia coli [11]": {"tested_on": "Escherichia coli", "experiment": "Potentiation of colistin-induced antibacterial activity against Escherichia coli YD626 harbouring mcr-1 gene assessed as colistin MIC at 50 uM incubated for 16 hrs by broth microdilution method (reference value: 8 ug/ml)", "format": "functional", "conditions": "YD626, 16 h"}, "Klebsiella pneumoniae [12]": {"tested_on": "Klebsiella pneumoniae", "experiment": "Potentiation of colistin-induced antibacterial activity against Klebsiella pneumoniae B9 assessed as reduction in colistin MIC at 7.5 uM incubated for 16 hrs by broth microdilution method (reference value: 512 ug/ml)", "format": "functional", "conditions": "B9, 16 h"}}, "note": "Active and inactive are the calls of the source. No cut-off for these calls is given here.", "data": [{"smiles": "O=C(NCCc1c[nH]c2ccc(Br)cc12)Nc1cc(Cl)c(Br)c(Cl)c1", "values": [{"measurement": "MIC", "setting": "Klebsiella pneumoniae [1]", "value": 0.5, "unit": "µg/mL"}, {"measurement": "Activity", "setting": "Acinetobacter baumannii [2]", "value": "Active"}, {"measurement": "MIC", "setting": "Escherichia coli [3]", "value": 1, "unit": "µg/mL"}, {"measurement": "MIC", "setting": "Klebsiella pneumoniae [4]", "value": 0.5, "unit": "µg/mL"}, {"measurement": "MIC", "setting": "Klebsiella pneumoniae [5]", "value": "≤ 0.25", "unit": "µg/mL"}, {"measurement": "MIC", "setting": "Klebsiella pneumoniae [6]", "value": 0.5, "unit": "µg/mL"}, {"measurement": "MIC", "setting": "Klebsiella pneumoniae [7]", "value": 2, "unit": "µg/mL"}, {"measurement": "MIC", "setting": "Klebsiella pneumoniae [8]", "value": "≤ 0.25", "unit": "µg/mL"}, {"measurement": "Activity", "setting": "Klebsiella pneumoniae [9]", "value": "Active"}, {"measurement": "Activity", "setting": "Acinetobacter baumannii [10]", "value": 0, "unit": "%"}, {"measurement": "MIC", "setting": "Escherichia coli [11]", "value": 1, "unit": "µg/mL"}, {"measurement": "MIC", "setting": "Klebsiella pneumoniae [12]", "value": "≤ 0.25", "unit": "µg/mL"}]}]}
